ChEMBL document CHEMBL1158099, “A chemical study of cyclic depsipeptides produced by a sponge-derived fungus” (J Nat Prod, 2006)
In brackets after ≈: the same amount, converted by molar mass. Starred links: 1 amine or outer side, 2 acyl side, 3 side chain; linkers in the order of their positions; H or OH if unused. Non-standard residues stand in square brackets, D forms with d. Residues, ends and D or L forms follow the SMILES beside them. X1 = CC(C)(O)[C@H](O[*:1])C(=O)[*:2]; dNMeF = CN[C@H](Cc1ccccc1)C(=O)O; Hica(2S) = CC(C)C[C@H](O)C(=O)O; Hiv = CC(C)[C@H](O)C(=O)O; NMeA = CN[C@@H](C)C(=O)O

Tests used:
[1] = test system: CCRF-CEM; test: Cytotoxicity against human CEM cells by disk diffusion soft agar colony formation assay; format: cell-based
Procedure, shortened: (§1)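 Cell-based soft agar disk diffusion assay, applied to extracts, partition fractions and pure compounds. Read-out is the inhibition zone in zone units. The panel covers solid tumour cells (Colon 38, Colon H116, Lung H125), leukaemia cells (L1210, CEM) and normal CFU-GM. A sample counts as solid-tumour selective when the solid tumour zone exceeds the leukaemia or normal cell zone by more than 250 units.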

[2] = Cytotoxicity against human H116 cells by disk diffusion soft agar colony formation assay; format: functional; procedure, shortened: as §1
[3] = test system: L1210; test: Cytotoxicity against mouse L1210 cells by disk diffusion soft agar colony formation assay; format: functional; procedure, shortened: as §1
[4] = Cytotoxicity against mouse CFU-GM cells by disk diffusion soft agar colony formation assay; format: cell-based; procedure, shortened: as §1
[5] = test system: MC-38; test: Cytotoxicity against mouse C38 cells by disk diffusion soft agar colony formation assay; format: functional; procedure, shortened: as §1
[6] = Cytotoxicity against human H125 cells by disk diffusion soft agar colony formation assay; format: functional; procedure, shortened: as §1
[7] = Cytotoxicity against human CFU-GM cells by disk diffusion soft agar colony formation assay; format: cell-based; procedure, shortened: as §1
[8] = test system: Enterococcus durans; test: Antibacterial activity against Enterococcus durans; format: functional
[9] = test system: Staphylococcus epidermidis; test: Antibacterial activity against Staphylococcus epidermidis; format: functional

SMILES	Activity [1] [Zone units]	Activity [2] [Zone units]	Activity [3] [Zone units]	Activity [4]	Activity [5] [Zone units]	Activity [6] [Zone units]	Activity [7]	MIC [8] [µg/mL]	MIC [9] [µg/mL]
C[C@H]1CCC/C=C/[C@@H]2C[C@H](O)C[C@H]2[C@H](O)/C=C/C(=O)O1 [BREFELDIN A]	0	900	0	Not Active	150	600	1000 Zone units		
CC(C)C[C@@H]1OC(=O)[C@H](C)NC(=O)[C@H](C(C)C)OC(=O)[C@H](C)N(C)C(=O)[C@@H](C)NC(=O)[C@@H](Cc2ccccc2)N(C)C1=O [GUANGOMIDE B] (cyclo(A[Hica(2S)][dNMeF][dA][NMeA][Hiv]))								100 (≈ 166 µM)	100 (≈ 166 µM)
CC(C)C[C@@H]1OC(=O)[C@H](C)NC(=O)[C@H](C(C)(C)O)OC(=O)[C@H](C)N(C)C(=O)[C@@H](C)NC(=O)[C@@H](Cc2ccccc2)N(C)C1=O [GUANGOMIDE A] (cyclo(A[Hica(2S)][dNMeF][dA][NMeA][X1]))		50	0	Not Active	0	0	Not Active	100 (≈ 162 µM)	100 (≈ 162 µM)
